Measurements from the EternaBench riboswitch data.

Test system: MS2 coat protein
Experiment: apparent Kd, MS2 coat protein; higher = weaker binding; RNA-MaP array; FMN 200 µM where present
Method in brief: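 Stalled E. coli RNA polymerase transcribed the designs on Illumina sequencing-chip clusters. SNAP-549-labelled MS2 coat protein was titrated from 0.7 or 1.5 nM, doubling to 3 µM, without and then with constant ligand, in 100 mM Tris-HCl pH 7.5, 80 mM KCl, 4 mM MgCl2, BSA, DTT, yeast tRNA and Tween-20. Per-cluster binding curves were fitted to green signal normalised to red-channel RNA signal and control-cluster median Fmax. The apparent Kd is the median of the filtered fits.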

[1] = designed as: OFF switch for flavin mononucleotide, no ligand
[2] = ligand present: flavin mononucleotide, designed as: OFF switch for flavin mononucleotide
[3] = designed as: ON switch for flavin mononucleotide, no ligand
[4] = ligand present: flavin mononucleotide, designed as: ON switch for flavin mononucleotide

Row | Sequence | apparent Kd [1] [nM] | apparent Kd [2] [nM] | apparent Kd [3] [nM] | apparent Kd [4] [nM]
1 | CUGCUGGAGCUUUGCUCUAGUCGUACAUGAGGAUCACCCAUGUAGGAUAUGGUAGGCUUUGCUUACUAGAAGGAUAGAGUGGUC | 76.4 | 32.8 |  | 
2 | UGUCUGAUCUAAUAACAUGAGGAUCACCCAUGUGUUCACAACUAGGAUAUCGAUUGUUAAGAAAUCGAGAAGGAGUAUACAUUA | 44.8 | 50.8 |  | 
3 | UGACUGAAGCAAGGAUAUUGAAAAGUUAACGUACAAGAAGGUGCUGUUUAUGUCUCUUUACAUGAGGAUCACCCAUGUUUUUAU |  |  | 36.7 | 23.2
4 | CCAGCGUAUGUGAGGAUAUGCUGGUCCUUGGAUCAGCAGAAGGCACAUGAGGAUCACCCAUGUGAGAGCGUUGG | 25.7 | 197 |  | 
5 | CGUUAUGAUAGAGGAUAUGUAAUACAUGAGGAUCACCCAUGUCACAUGGACAUUGUUUCUAAUUUACAGAAGGCUAUCCUUUCG | 20.3 | 16.3 |  | 
6 | AUCCGACAUGAGGAUCACCCAUGUCAGGAUAUGGACUGACAUCGAAAGGAUGGAAGAACCAGAAGGGACUGGGC | 28.2 | 48.5 |  | 
7 | AUUUCGUCAGGAUAUCCUAGUAAUUGUUUCAUAUUUACGAAGGAGAAGGGACAUGAGGAUCACCCAUGUUGGUC | 58.7 | 130 |  | 
8 | UUUUUAUUUGAAGGAUAUACUUAACAUGAGGAUCACCCAUGUGGUGUUGUGAGUGAGUGAGUUUAGUAGAAGGUCAAUUAUUUU | 373 | 703 |  | 
9 | UUGGACGUCGUAGGAUAUGUAGGAUAUUCCUACAUGAGGAUCACCCAUGUUGAUAUGGAAGAAGGACAGAAGGACGAUGUCCAU |  |  | 31.8 | 4.64
10 | CGAUAACAUAGUUAUCAGUAACGGACAUGAGGAUCACCCAUGUAGGAUAUGUUACUCAACGAGUAACAGAAGGACAUGAGUCUU | 19.2 | 91.2 |  | 
11 | GCUCAGUAAGGAUAUUAAUGACGCUGUUAUUCAGCGUCAGCUGAGAAGGUACAUGAGGAUCACCCAUGUGGUGA | 210 | 117 |  | 
12 | CGGGUCUGAGGAUAUCCAUCUUCAUACAUGAGGAUCACCCAUGUUUACCUUUGGGUUUCUGGAGAAGGCAGUUUUC | 48.3 | 73 |  | 
13 | CUGAUGUUAGGAUAUCAGGCACCCGCCACUGGCAGGGCGCAUGAGAAGGGACAUGAGGAUCACCCAUGUAGUAA | 25.2 | 60.1 |  | 
14 | GUUUCACAUGAGGAUCACCCAUGUGAGGAUAUGGUUUCGCUGGCCGUAGCCAGUGGAACCAGAAGGCGCGUGAU | 60.7 | 71.1 |  | 
15 | CGAAAACCACAGAAGGCCCGGGACAUGAGGAUCACCCAUGUAGAAAGUGGGAGGAUAUGUGUACGCGGCGUGCUGACCUCGUGA |  |  | 232 | 27.4
16 | ACCUGGAUAGGAUAUACAUGAGGAUCACCCAUGUGACUCAGGCCAGGGAAGUACUUCGGUAGAAGGGUCCAGUA | 18.2 | 20.7 |  | 
17 | UGGGAUGGCUAGAAGGCUCCGUAAACUACAGGGAGAGGAUAUGGCACAUGAGGAUCACCCAUGUGUACCUGUAGGUGAUCCACA | 19 | 90.8 |  | 
18 | GGUGGACAUGAGGAUCACCCAUGUGAGGAUAUCGGCUGGUACGUGGUGGCUGGCAUCUCGAGAAGGCACAUAGU | 80.1 | 202 |  | 
19 | UUGUUUCGUCAUUAACAUGAGGAUCACCCAUGUAAAGAACCAGAGGAUAUGCAUGUUUGAUUGUAGCAGAAGGCUGAUUGUUGU |  |  | 35.8 | 33.4
20 | AUAUUGUGAGGAUAUGAACUAAGUAUCGAAAGAUACUAAGUUCAGAAGGCACAUGAGGAUCACCCAUGUUUCUC | 76.7 | 729 |  | 
21 | GGGUACAUCGGAGGAUAUCAUGUAAAUACAUGAGGAUCACCCAUGUCGAUGGAGAUAUCGGAGAUUGAGAAGGCCGAUGUACCG |  |  | 102 | 9.9
22 | CGAUAGGACAGAGGAUAUACACAUGAGGAUCACCCAUGUAAUUACAAUUCUUAAGAUUCAAACAUGUAGAAGGCUGUCCUAUCG | 35.9 | 13.1 |  | 
23 | AAUAACAGAGGAUAUACUAUUUUAUGUAUUUAUUAUUUUAAACAUGAGGAUCACCCAUGUAGAAGGCUGAUUGA | 29.9 | 28.4 |  | 
24 | GGAUGACAAAGUCAUCCAAUACGACAUGAGGAUCACCCAUGUUAGGAUAUGCUACUCAAAGAGUAGCAGAAGGACAUGUGCCUU | 23.7 | 33.4 |  | 
25 | CUUCAGUCAGGAUAUGUUAAUCUCGCCACUCCGCGAACCGGACAGAAGGGACAUGAGGAUCACCCAUGUUAAAC | 30.4 | 19.5 |  | 
26 | ACGUUUUAUGCAGGAUAUUGAAAUAUAUUUAAACAAGAAGGGCAAUACAUGAGGAUCACCCAUGUCAGCAUGGUAUUUAAGUUC | 43.9 | 45.4 |  | 
27 | GCAUGUUAUGUCAGGAUAUACCUAUGGAUACAUAGGUAGAAGGGACAUGAGGAUCACCCAUGUCCUAACCAUGC | 11.8 | 15.1 |  | 
28 | GGUAAGAUGCAGAAGGUGUUAGCUAGAGCUACGACAUGAGGAUCACCCAUGUACUAGAAACAGUACAAGGAUAUGCAUCUUACG |  |  | 19.1 | 6.5

Row | Sequence | apparent Kd [1] [nM] | apparent Kd [2] [nM] | apparent Kd [3] [nM] | apparent Kd [4] [nM]
29 | ACCACGUUAGCGAUAUGAUCGAGAGAUCAUGUCGCUAUAUUUAGAAGGACAUGAGGAUCACCCAUGUAGGAUAUGGGUCGUGGA |  |  | 36.3 | 9.03
30 | AUCAGCUCGUCAGGAUAUAGGUCACUGCGUCAGCAGUGUGGUAAGAUCACAUGAGGAUCACCCAUGUAGAAGGGACGAGCUGAU | 17.3 | 59.5 |  | 
31 | CGAUGACAAAGUCAUCGAUAACGAACAUGAGGAUCACCCAUGUAGGAUAUGCUACUCAAAGAGUAGCAGAAGGACAUGUGUCUU | 31.7 | 154 |  | 
32 | UGUUGUAUUACAGGAUAUCUAUGGUUUUUAUUUAGAGAAGGGUAUUCACAUGAGGAUCACCCAUGUAUAUACGAGGAAGUUGUG |  |  | 57.5 | 63.7
33 | CAGUACUGAGGAUAUACAUGAGGAUCACCCAUGUGCCUAAGGUAGGAUACUACCAUUAGUAGAAGGCAGUACUG | 13.8 | 29.6 |  | 
34 | AGAUAGUUAUAACGCCAUCCCUACAUGAGGAUCACCCAUGUGCAGGAUAUAGGCUUGAAGCAAACCUAGAAGGGCACAGGUUGA | 15.8 | 35.9 |  | 
35 | AUCAGCUCGUCAGGAUAUACGUCACUGCUUCGGCAGUGUGGUAAGAUUACAUGAGGAUCACCCAUGUAGAAGGGACGAGCUGAU | 6 | 8.61 |  | 
36 | UUGAGGUCAGGAUAUGCAUGGCGGGACUUGCGUCGUGGCGUGCAGAAGGGACAUGAGGAUCACCCAUGUGGAGC | 75.2 | 211 |  | 
37 | GCUGUCGUAUGAGGAUAUGGUCACCUUUGGUGACCAGAAGGCAUGUCAAUAGACAUGAGGAUCACCCAUGUAGUAAAGACAGCA |  |  | 391 | 39.4
38 | UGGUACUAGGGAGGAUAUGGGAUGAUACAUGAGGAUCACCCAUGUUUAAGAAUGCCGAGAGGCAACUAGAAGGCCCUAGUACCU |  |  | 448 | 174
39 | AUGUAUCACACAGGAUAUACAUGAGGAUCACCCAUGUGUCCUCCGUAAUUGACACCAAUUACGCUGUAGAAGGGUGUGAUACAU | 274 | 204 |  | 
40 | GGUCGUCAUAUUAACAUGAGGAUCACCCAUGUGAAAACACAUGAGGAUAUGCAUCCUAAUUGGAUGCAGAAGGCAUGGACGACC |  |  | 23.7 | 6.49
41 | CGCAUGCGUAGUAUUAGUUGCUGACAGGAUAUGACAUGAGGAUCACCCAUGUGAAUUAAGAAGAGUCAGAAGGGUCACGUUGCG | 11.6 | 10.6 |  | 
42 | UACUUACGAGGAUAUCGAUUGUGGUACAUGAGGAUCACCCAUGUAUGUGAUAUUGUAUUUCGAGAAGGCGUUCAGU | 25.8 | 21.7 |  | 
43 | AGGGUACAUGAGGAUCACCCAUGUGGGUCGGUCGCAGGAUAUGCCCGUGGGCGCUGGCGGGCAGAAGGGUGCCGAA |  |  | 313 | 45
44 | GCACUCAAGUUAGGAUAUGGAUCGGAAAACGAUCCAGAAGGAAUAUGGGAACAUGAGGAUCACCCAUGUUCCACAAACGAGUGC |  |  | 40.9 | 22.1
45 | GUUUUCGCAUGAGGAUAUGCUCGCAUUUCAAGAGCAGAAGGUAUGUCUAUAGACAUGAGGAUCACCCAUGUAUUUAUCAUUGAA |  |  | 273 | 118
46 | AGAUAACACCAGAAGGACAUGAGGAUCACCCAUGUAGGAUAUGGGCAUCACUCGAGAAAGAAAAGACCAAAUGUACACGCGGUC |  |  | 91.7 | 9.27
47 | UUUUAGCUAGGAUAUACAUUUUUUUUAUUAUCCUCAUUAUUACAUGAGGAUCACCCAUGUAGAAGGAGCAUUUU | 237 | 313 |  | 
48 | CUCUAGUGAGGAUAUCAGUAGUAAAAAAAUAAAAUUACUACUGAGAAGGCACAUGAGGAUCACCCAUGUCUUUC | 87.1 | 46.5 |  | 
49 | AGAAAGGCAGGAUAUACAUGAGGAUCACCCAUGUUAAGAGUGACGGAAACGUCACGAAGUAGAAGGGCCAAGAA | 21.1 | 18.7 |  | 
50 | GCACGGUAAGUGAGGAUAUACCUCUGGAUACAGAGGUAGAAGGCACAUGAGGAUCACCCAUGUUCCAGCCGUGC | 17.9 | 74.8 |  | 
51 | GUAGCAUAGACAGGAUAUCUAUACCCGAAAGGGACAUGAGGAUCACCCAUGUUGCGAAAGCGGUGGGAGAAGGGUCUAUGCUAC |  |  | 25.4 | 6.04
52 | UAACUGCAGAAGAUAAUAAUGAAUACAUGAGGAUCACCCAUGUAGGAUAUCGUCAGGAAUACUGACGAGAAGGACAUACUGCAG | 14.1 | 16.9 |  | 
53 | UGUUGUAUUACAGGAUAUCUAGUAUUUUUACUUAGAGAAGGGUAUUCACAUGAGGAUCACCCAUGUAUAUACGAGGAAGUUGUG |  |  | 28.8 | 29.8
54 | GGAAAACAUGAGGAUCACCCAUGUGAGGAUAUCGAUGUCCAAAAAGAGGUGCGGGACUCGAGAAGGCACUUGGA | 55.1 | 54 |  | 
55 | UUCAAGGGUUGAGGAUAUCCCGGUUGUGUCCUCAUCCGCCAAGGUACAUGAGGAUCACCCAUGUGGGAGAAGGCAAUACUAGAG | 130 | 182 |  | 
